According to ChEMBL document CHEMBL1143716, “Analysis of crucial structural requirements of 2-substituted pyrimido[4,5-b][1,5]oxazocines as NK(1) receptor antagonist by axially chiral derivatives” (Bioorg Med Chem, 2007):

biological target: Substance-P receptor (Cavia porcellus) (UniProt P30547); experiment: Antagonist activity at guinea pig NK1 receptor assessed as effect on ileum contractions; type: functional, tissue-based
How it was run: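 Guinea pig ileum in organ bath with Tyrode's solution, 32 °C, gassed 95% O2/5% CO2, resting tension 1 g, 20 min equilibration. Pretreated 10 min with at least three concentrations of test compound in DMSO, then cumulative substance P concentration-response curve versus substance P control curve. KB by Schild method; means, n = 3–5.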

Chain of Substance-P receptor (Cavia porcellus) (P30547 whole entry): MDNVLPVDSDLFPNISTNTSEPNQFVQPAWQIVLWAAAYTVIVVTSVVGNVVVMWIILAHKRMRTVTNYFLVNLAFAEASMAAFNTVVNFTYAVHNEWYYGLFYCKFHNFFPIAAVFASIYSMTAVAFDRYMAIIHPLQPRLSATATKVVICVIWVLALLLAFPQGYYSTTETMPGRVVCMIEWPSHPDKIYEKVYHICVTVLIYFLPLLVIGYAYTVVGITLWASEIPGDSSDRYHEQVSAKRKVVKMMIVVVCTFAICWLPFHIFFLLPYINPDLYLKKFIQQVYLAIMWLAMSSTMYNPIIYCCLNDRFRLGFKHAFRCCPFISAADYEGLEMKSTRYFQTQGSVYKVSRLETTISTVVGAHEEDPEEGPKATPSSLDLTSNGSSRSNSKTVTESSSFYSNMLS

Structure (SMILES)	Kb
CC(=O)N1C(C)CN(c2nc3c(c(-c4ccccc4C)n2)C(=O)N(Cc2cc(C(F)(F)F)cc(C(F)(F)F)c2)C[C@H](C)CO3)CC1C (some centres not stated)	0.217 nM
Cc1ccccc1-c1ncnc2c1C(=O)N(Cc1cc(C(F)(F)F)cc(C(F)(F)F)c1)C[C@@H](C)CO2	162 nM
CC(=O)N1CCN(c2nc3c(c(-c4ccccc4C)n2)C(=O)N(Cc2cc(C(F)(F)F)cc(C(F)(F)F)c2)C[C@@H](C)CO3)CC1	0.345 nM
CC(=O)N1CCN(c2nc3c(c(-c4ccccc4C)n2)C(=O)N(Cc2cc(C(F)(F)F)cc(C(F)(F)F)c2)C[C@H](C)CO3)CC1	0.139 nM
Cc1ccccc1-c1nc(N(C)C)nc2c1C(=O)N(Cc1cc(C(F)(F)F)cc(C(F)(F)F)c1)C[C@@H](C)CO2	52.9 nM
Cc1ccccc1-c1nc(N(C)C)nc2c1C(=O)N(Cc1cc(C(F)(F)F)cc(C(F)(F)F)c1)C[C@H](C)CO2	0.427 nM
Cc1ccccc1-c1nc(N(C)C)nc2c1C(=O)N(Cc1cc(C(F)(F)F)cc(C(F)(F)F)c1)CCCO2	0.679 nM
Cc1ccccc1-c1ncnc2c1C(=O)N(Cc1cc(C(F)(F)F)cc(C(F)(F)F)c1)C[C@H](C)CO2	12.6 nM

The remaining lines, values ahead:

Kb	Structure (SMILES)
0.545 nM	CC(=O)N1C(C)CN(c2nc3c(c(-c4ccccc4C)n2)C(=O)N(Cc2cc(C(F)(F)F)cc(C(F)(F)F)c2)C[C@@H](C)CO3)CC1C (some centres not stated)
11.6 nM	Cc1ccccc1-c1ncnc2c1C(=O)N(Cc1cc(C(F)(F)F)cc(C(F)(F)F)c1)CCCO2
0.105 nM	CC(=O)N1CCN(c2nc3c(c(-c4ccccc4C)n2)C(=O)N(Cc2cc(C(F)(F)F)cc(C(F)(F)F)c2)CCCO3)CC1
0.679 nM	CC(=O)N1C(C)CN(c2nc3c(c(-c4ccccc4C)n2)C(=O)N(Cc2cc(C(F)(F)F)cc(C(F)(F)F)c2)CCCO3)CC1C (configuration not stated)
